Measured values from ChEMBL document CHEMBL1155904, “Synthesis and evaluation of heteroaryl-ketone derivatives as a novel class of VEGFR-2 inhibitors” (Bioorg Med Chem Lett, 2008).

Columns and labels:
Format in all cases: ADME, organism-based
Settings in all cases: read-out: Drug uptake
[1] = Plasma concentration in mouse at 30 mg/kg, ip after 1 hr; design: dose 30 mg/kg, route intraperitoneal
Procedure, shortened: (§1)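 Mice dosed intraperitoneally at 30 mg/kg in a vehicle of 5% ethanol, 5% Tween-80, 5% PEG400 and 85% PBS. Plasma drug concentration measured at set times after injection.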

[2] = Plasma concentration in mouse at 30 mg/kg, po after 1 hr; design: dose 30 mg/kg, route oral
[3] = Plasma concentration in mouse at 30 mg/kg, ip after 4 hrs; design: dose 30 mg/kg, route intraperitoneal; procedure, shortened: as §1

| Compound | concentration at 1 h [1] [nM] | concentration at 1 h [2] [nM] | concentration at 4 h [3] [nM] |
| --- | --- | --- | --- |
| O=C(c1ccccc1NCc1ccc2ncccc2c1)c1n[nH]c2ccccc12 | 2400 | 1800 |  |
| Cc1ccc2c(c1)c(C(=O)c1ccccc1NCc1ccc3ncccc3c1)cn2C | 2900 | 1800 | 1100 |
